Common to all, as to format: functional
The subject of test [1] is Staphylococcus aureus. Put plainly: Antibacterial activity against Staphylococcus aureus ATCC 25923 by broth microdilution method. A general note: Broth dilution looks for growth in wells or tubes with falling amounts of substance.
Test [2] deals with Staphylococcus aureus. The experiment in a line: Antibacterial activity against methicillin-resistant Staphylococcus aureus ATCC 700699 by broth microdilution method. The conditions noted are these: Mu50.
For test [3], the system named is Staphylococcus aureus. Put plainly: Antibacterial activity against Staphylococcus aureus ATCC 29213 by broth microdilution method.
Another test concerns Escherichia coli. Put plainly: Antibacterial activity against Escherichia coli ATCC 9637 by broth microdilution method. The conditions noted are these: W. Summed up:
(§1)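 Bacteria were tested by the NCCLS method in Mueller Hinton broth, with gentamicin and norfloxacin as reference drugs.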

For a further test, the system named is Pseudomonas aeruginosa. The experiment in a line: Antibacterial activity against Pseudomonas aeruginosa ATCC BAA-427 by broth microdilution method. A digest of the protocol:
as §1

Another test deals with Klebsiella pneumoniae. The experiment in a line: Antibacterial activity against Klebsiella pneumoniae ATCC 27736 by broth microdilution method. A digest of the protocol:
as §1

For a further test, the system named is Candida albicans. The experiment in a line: Anti-fungal activity against Candida albicans after 48 hrs by broth microdilution method.
For the next test, the system named is Cryptococcus neoformans. The experiment in a line: Anti-fungal activity against Cryptococcus neoformans after 48 hrs by broth microdilution method.
In another test the test system is Sporothrix schenckii. The experiment in a line: Anti-fungal activity against Sporothrix schenckii after 48 hrs by broth microdilution method.
For test [4], the system named is Trichophyton mentagrophytes. The experiment in a line: Anti-fungal activity against Trichophyton mentagrophytes after 48 hrs by broth microdilution method.
The subject of the next test is Aspergillus fumigatus. Put plainly: Anti-fungal activity against Aspergillus fumigatus after 48 hrs by broth microdilution method.
In the next test the test system is Candida parapsilosis. The experiment in a line: Anti-fungal activity against Candida parapsilosis ATCC 22019 after 48 hrs by broth microdilution method. The conditions noted are these: Lodderomyces parapsilosis, ATCC 22019, 48 h.
In the next test the test system is Plasmodium falciparum. The experiment in a line: Antimalarial activity against chloroquine-sensitive Plasmodium falciparum 3D7 after 72 hrs by SYBR Green-1 staining based fluorescence assay. The conditions noted are these: 3D7, 72 h.

This is an account of results in ChEMBL document CHEMBL3994637, “Broad spectrum anti-infective properties of benzisothiazolones and the parallels in their anti-bacterial and anti-fungal effects” (Bioorg Med Chem Lett, 2017).

pIC50: −log10 of the molar value. Values after ≈ are worked out from the molar mass of the structure shown.

In general, IC50 refers to the concentration that gives 50% inhibition. A lower IC50 goes with greater potency. By MIC is commonly meant the lowest concentration found to suppress growth. Low values mean a more susceptible organism, high ones a less susceptible organism. As a reminder, the pIC50 is the negative decadic logarithm of the IC50, by convention in mol/L. A higher pIC50 goes with a small IC50. As to `COC(=O)[C@H](c1ccccc1)n1sc2ccccc2c1=O`, the IC50 with Staphylococcus aureus [1] was 1.1 µg/mL (≈ 3.67 µM); in the test with Staphylococcus aureus [2], 2.6 µg/mL (≈ 8.69 µM); in the test with Staphylococcus aureus [3], 13.5 µg/mL (≈ 45.1 µM); in the test with Escherichia coli it was over 50 µg/mL; with Pseudomonas aeruginosa, over 50 µg/mL; with Klebsiella pneumoniae it was over 50 µg/mL. For the same compound, the half-inhibitory concentration (IC50) (in the test on Candida albicans; in the test with Cryptococcus neoformans; in the test on Sporothrix schenckii; in test [4]; with Aspergillus fumigatus; in the test with Candida parapsilosis) was over 50 µg/mL each time. For the same compound, the MIC with Staphylococcus aureus [1] is 1.5 µg/mL (≈ 5.01 µM); with Staphylococcus aureus [2], 4.2 µg/mL (≈ 14 µM); in the test with Staphylococcus aureus [3] it was 18.7 µg/mL (≈ 62.5 µM); in the test with Escherichia coli, over 50 µg/mL; against Pseudomonas aeruginosa, over 50 µg/mL; in the test with Klebsiella pneumoniae, over 50 µg/mL. Moreover, the minimal inhibitory concentration (MIC) (with Candida albicans; with Cryptococcus neoformans; with Sporothrix schenckii; in test [4]; with Aspergillus fumigatus; in the test on Candida parapsilosis) was over 50 µg/mL throughout. The compound also had a pIC50 with Plasmodium falciparum of under 5.70.

In the case of `CC(=O)Nc1ccccc1-n1sc2ccccc2c1=O`, the IC50 in the test with Staphylococcus aureus [1], in the test on Staphylococcus aureus [2], in the test with Staphylococcus aureus [3], with Escherichia coli, in the test on Pseudomonas aeruginosa and in the test on Klebsiella pneumoniae was over 50 µg/mL each time. The 50% inhibitory concentration (IC50) (with Candida albicans; in the test with Cryptococcus neoformans; in the test with Sporothrix schenckii; in test [4]; with Aspergillus fumigatus; in the test on Candida parapsilosis) was over 50 µg/mL each time. Further, the minimum inhibitory concentration (MIC) in the test on Staphylococcus aureus [1], against Staphylococcus aureus [2], against Staphylococcus aureus [3], against Escherichia coli, against Pseudomonas aeruginosa and against Klebsiella pneumoniae was over 50 µg/mL in each case. Also, the MIC (in the test on Candida albicans; in the test on Cryptococcus neoformans; with Sporothrix schenckii; in [4]; against Aspergillus fumigatus; against Candida parapsilosis) was over 50 µg/mL each time. In addition, in the test with Plasmodium falciparum, the negative-log IC50 (pIC50) is under 5.70.

Regarding `CC(C)Cn1sc2ccccc2c1=O`, the IC50 in the test with Staphylococcus aureus [1] was 10.6 µg/mL (≈ 51.1 µM); in the test with Staphylococcus aureus [2], 4.7 µg/mL (≈ 22.7 µM); with Staphylococcus aureus [3], 6.3 µg/mL (≈ 30.4 µM); in the test on Escherichia coli, over 50 µg/mL; with Pseudomonas aeruginosa, over 50 µg/mL; with Klebsiella pneumoniae, over 50 µg/mL. For the same compound, the half-inhibitory concentration (IC50) in [4] is over 50 µg/mL; in the test with Aspergillus fumigatus it was 1.3 µg/mL (≈ 6.27 µM); with Candida parapsilosis, 1 µg/mL (≈ 4.82 µM). For the same compound, the MIC in the test on Staphylococcus aureus [1] was 15.4 µg/mL (≈ 74.3 µM); in the test with Staphylococcus aureus [2], 5.2 µg/mL (≈ 25.1 µM); in the test on Staphylococcus aureus [3], 9.8 µg/mL (≈ 47.3 µM); in the test with Escherichia coli, over 50 µg/mL; with Pseudomonas aeruginosa, over 50 µg/mL; against Klebsiella pneumoniae, over 50 µg/mL. Moreover, the MIC is 0.6 µg/mL (≈ 2.89 µM) against Candida albicans; 0.4 µg/mL (≈ 1.93 µM) with Cryptococcus neoformans; 1.4 µg/mL (≈ 6.75 µM) in the test on Sporothrix schenckii; over 50 µg/mL in test [4]; 2.6 µg/mL (≈ 12.5 µM) against Aspergillus fumigatus; 1.1 µg/mL (≈ 5.31 µM) in the test on Candida parapsilosis. Further, the pIC50 in the test on Plasmodium falciparum was under 5.70.

For the compound `CC[C@H](C)[C@@H](C(=O)OC)n1sc2ccccc2c1=O`, the IC50 in the test with Staphylococcus aureus [1] was 2 µg/mL (≈ 7.16 µM); in the test on Staphylococcus aureus [2], 0.43 µg/mL (≈ 1.54 µM); in the test with Staphylococcus aureus [3], 2.1 µg/mL (≈ 7.52 µM); in the test with Escherichia coli, over 50 µg/mL; with Pseudomonas aeruginosa, over 50 µg/mL; with Klebsiella pneumoniae, over 50 µg/mL. The IC50 in the test with Candida albicans is 1.6 µg/mL (≈ 5.73 µM); in the test on Cryptococcus neoformans it was 7.3 µg/mL (≈ 26.1 µM); in the test with Sporothrix schenckii, 4.7 µg/mL (≈ 16.8 µM); in [4], over 50 µg/mL; in the test on Candida parapsilosis, 3.1 µg/mL (≈ 11.1 µM). Further, the minimum inhibitory concentration (MIC) with Staphylococcus aureus [1] was 4.2 µg/mL (≈ 15 µM); with Staphylococcus aureus [2] it was 0.89 µg/mL (≈ 3.19 µM); in the test with Staphylococcus aureus [3], 4.3 µg/mL (≈ 15.4 µM); against Escherichia coli, over 50 µg/mL; in the test on Pseudomonas aeruginosa it was over 50 µg/mL; with Klebsiella pneumoniae, over 50 µg/mL. Also, the minimum inhibitory concentration (MIC) against Candida albicans was 2.5 µg/mL (≈ 8.95 µM); against Cryptococcus neoformans, 8.3 µg/mL (≈ 29.7 µM); against Sporothrix schenckii it was 18.2 µg/mL (≈ 65.1 µM); in test [4], over 50 µg/mL; in the test with Aspergillus fumigatus, 12.5 µg/mL (≈ 44.7 µM); with Candida parapsilosis, 4.5 µg/mL (≈ 16.1 µM). In addition, the negative logarithm of the IC50 (pIC50) in the test on Plasmodium falciparum is under 5.70.

With `CC(Cn1sc2ccccc2c1=O)n1sc2ccccc2c1=O` (centres undefined), the concentration for half-maximal inhibition (IC50) in the test with Staphylococcus aureus [1] is 6.1 µg/mL (≈ 17.8 µM); in the test with Staphylococcus aureus [2] it was 1.5 µg/mL (≈ 4.38 µM); in the test with Staphylococcus aureus [3], 2 µg/mL (≈ 5.84 µM); in the test with Escherichia coli, over 50 µg/mL; in the test on Pseudomonas aeruginosa, over 50 µg/mL; in the test on Klebsiella pneumoniae, over 50 µg/mL. Also, the IC50 was 2.2 µg/mL (≈ 6.42 µM) in the test on Candida albicans, 1.61 µg/mL (≈ 4.7 µM) with Cryptococcus neoformans, 3.7 µg/mL (≈ 10.8 µM) with Sporothrix schenckii and over 50 µg/mL with Candida parapsilosis. Further, the MIC in the test on Staphylococcus aureus [1] was 12.4 µg/mL (≈ 36.2 µM); against Staphylococcus aureus [2] it was 2.6 µg/mL (≈ 7.59 µM); against Staphylococcus aureus [3], 4.1 µg/mL (≈ 12 µM); in the test with Escherichia coli it was over 50 µg/mL; against Pseudomonas aeruginosa, over 50 µg/mL; with Klebsiella pneumoniae, over 50 µg/mL. Besides, the MIC in the test on Candida albicans is 3.1 µg/mL (≈ 9.05 µM); against Cryptococcus neoformans it was 1.67 µg/mL (≈ 4.88 µM); against Sporothrix schenckii it was 6.6 µg/mL (≈ 19.3 µM); in [4], 4.3 µg/mL (≈ 12.6 µM); with Aspergillus fumigatus, 12.5 µg/mL (≈ 36.5 µM); in the test with Candida parapsilosis it was over 50 µg/mL. In addition, the negative logarithm of the IC50 (pIC50) in the test on Plasmodium falciparum is under 5.70.
